{"data": "Experimental data from different studies", "ALPI": "Intestinal-type alkaline phosphatase (ALPI, Bos taurus, UniProt P19111)", "RET": "Proto-oncogene tyrosine-protein kinase receptor Ret (RET, Homo sapiens, UniProt P07949)", "Maob": "Amine oxidase [flavin-containing] B (Maob, Rattus norvegicus, UniProt P19643)", "NMUR1": "Neuromedin-U receptor 1 (NMUR1, Homo sapiens, UniProt Q9HB89)", "GRM2": "Metabotropic glutamate receptor 2 (GRM2, Homo sapiens, UniProt Q14416)", "EPHX2": "Bifunctional epoxide hydrolase 2 (EPHX2, Homo sapiens, UniProt P34913)", "LCK": "Tyrosine-protein kinase Lck (LCK, Homo sapiens, UniProt P06239)", "note": "Each line is one published result; the experiments were not run side by side."}
{"SMILES": "O=C1NC2=C(C(=O)N(Cc3ccc(F)cc3)C2)C(c2ccccc2O)N1 (centres unmarked)", "target": "ALPI", "assay": "enzyme activity, inhibitor, absorbance", "IC50 [nM]": 1270}
{"SMILES": "O=C(Cc1cccc(Nc2ncnc3[nH]ccc23)c1)Nc1ccc(F)c(Cl)c1", "target": "RET", "assay": "enzyme activity, inhibitor, mobility shift", "IC50 [nM]": "> 20000"}
{"SMILES": "CC(=NN=C1CS(=O)(=O)N(C)c2ccccc21)c1cccs1", "target": "Maob", "assay": "enzyme activity, inhibitor, fluorescence", "IC50 [nM]": 1980}
{"SMILES": "O=C1N=C(Nc2ccccc2)S/C1=C\\c1ccccc1OCc1cn(Cc2ccccc2Br)nn1", "target": "Aldo-keto reductase family 1 member B1 (AKR1B1, Homo sapiens, UniProt P15121)", "assay": "enzyme activity, inhibitor, absorbance", "setting": "pH 6.2", "IC50 [nM]": 37000}
{"SMILES": "O=c1[nH]c2c(Br)cccc2n1C1CCN(S(=O)(=O)c2ccc(I)cc2)CC1", "target": "N-glycosylase/DNA lyase (OGG1, Homo sapiens, UniProt O15527)", "assay": "enzyme activity, inhibitor", "IC50 [nM]": 14000}
{"SMILES": "O=C1NC2=C(C(=O)N(c3ccc(F)cc3)C2)C(c2ccccc2O)N1 (centres unmarked)", "target": "ALPI", "assay": "enzyme activity, inhibitor, absorbance", "IC50 [nM]": 6540}
{"SMILES": "CC(C)C[C@H](NC(=O)[C@H](Cc1ccccc1)NC(=O)[C@H](Cc1ccc(O)cc1)NC(=O)CNC(=O)[C@H](CCCNC(=N)N)NC(=O)[C@H](CO)NC(=O)[C@H](CCC(N)=O)NC(=O)[C@H](CO)NC(=O)[C@H](C)NC(=O)[C@H](Cc1ccccc1)NC(=O)[C@@H]1CCCN1C(=O)[C@H](CO)NC(=O)[C@H](CCC(N)=O)NC(=O)[C@H](Cc1ccccc1)NC(=O)[C@H](CCC(=O)O)NC(=O)[C@H](CCC(=O)O)NC(=O)[C@H](CC(=O)O)NC(=O)[C@@H](NC(=O)[C@H](CCCNC(=N)N)NC(=O)[C@@H](N)Cc1ccccc1)C(C)C)C(=O)N[C@@H](Cc1ccccc1)C(=O)N[C@@H](CCCNC(=N)N)C(=O)N1CCC[C@H]1C(=O)N[C@@H](CCCNC(=N)N)C(=O)N[C@@H](CC(N)=O)C(N)=O", "target": "NMUR1", "assay": "ligand displacement, radioligand", "setting": "cell membranes", "IC50 [nM]": 0.11}
{"SMILES": "O=C1NC2=C(C(=O)N(c3nc4ccccc4[nH]3)C2)C(c2ccc(O)cc2)N1 (centres unmarked)", "target": "ALPI", "assay": "enzyme activity, inhibitor, absorbance", "IC50 [nM]": 11300}
{"SMILES": "Nc1ncc2c(n1)-c1c([nH]c3ccc(C#CC4CC4)cc13)CCCC2", "target": "Phosphatidylinositol 5-phosphate 4-kinase type-2 gamma (PIP4K2C, Homo sapiens, UniProt Q8TBX8)", "assay": "target engagement in cells, BRET", "IC50 [nM]": "> 10000"}
{"SMILES": "CN1c2ccccc2C(=NN=Cc2cc3ccc(Cl)cc3nc2Cl)CS1(=O)=O", "target": "Maob", "assay": "enzyme activity, inhibitor, fluorescence", "IC50 [nM]": 1210}
{"SMILES": "COc1ccc(-c2cc(C(N)=O)ncc2OCc2noc(C)n2)c(F)c1", "target": "GRM2", "assay": "ion flux, antagonist", "IC50 [nM]": 158}
{"SMILES": "Cc1ccc(C(=O)Nc2ccc(Oc3cc4cnn(C)c4cc3-c3cn[nH]c3)c(F)c2)c(=O)n1-c1ccc(F)cc1", "target": "RET", "assay": "enzyme activity, inhibitor", "IC50 [nM]": 590}
{"SMILES": "CC(C)(C)n1nc(-c2cnc3cc(OC4CC4)ccc3c2)c(C(N)=O)c1N", "target": "Mitogen-activated protein kinase kinase kinase 10 (MAP3K10, Homo sapiens, UniProt Q02779)", "assay": "cell-free assay", "IC50 [nM]": "> 10000"}
{"SMILES": "CCN1CCN(Cc2ccc(NC(=O)Nc3ccc(Oc4cc(NC)ncn4)cc3)cc2C(F)(F)F)CC1", "target": "Dual specificity mitogen-activated protein kinase kinase 4 (MAP2K4, Homo sapiens, UniProt P45985)", "assay": "enzyme activity, inhibitor, ADP detection", "IC50 [nM]": 40000}
{"SMILES": "O=C(CCCCCCCCc1ccc(O)cc1)c1c(O)cccc1O", "target": "EPHX2", "assay": "enzyme activity, inhibitor, fluorescence", "IC50 [nM]": 18600}
{"SMILES": "COc1cc2nccc(Oc3ccc(NC(=O)c4cc5c(n(-c6ccccc6)c4=O)CCCC5=O)nc3)c2cc1OC", "target": "LCK", "assay": "enzyme activity in cells, inhibitor, ATP luminescence", "IC50 [nM]": "> 100"}
{"SMILES": "CC/C(=N\\NC(=O)C(C)Nc1ccccc1)c1ccc(O)c(C)c1O (centres unmarked)", "target": "Serine/threonine-protein kinase LATS2 (LATS2, Homo sapiens, UniProt Q9NRM7)", "assay": "enzyme activity, inhibitor", "IC50 [nM]": 4.09}
{"SMILES": "COc1ccc(N2CC3=C(C2=O)C(c2ccccc2O)NC(=O)N3)cc1 (centres unmarked)", "target": "ALPI", "assay": "enzyme activity, inhibitor, absorbance", "IC50 [nM]": 4870}
{"SMILES": "CC(C)C[C@H](NC(=O)[C@H](Cc1ccccc1)NC(=O)[C@@H](N)Cc1ccc(O)cc1)C(=O)N[C@@H](Cc1ccccc1)C(=O)N[C@@H](CCCNC(=N)N)C(=O)N1CCC[C@H]1C(=O)N[C@@H](CCCNC(=N)N)C(=O)N[C@@H](CC(N)=O)C(N)=O", "target": "NMUR1", "assay": "ligand displacement, radioligand", "setting": "cell membranes", "IC50 [nM]": 0.66}
{"SMILES": "COc1ccc(-c2cc(C(N)=O)ncc2OCc2ccc(OC)nc2)c(F)c1", "target": "GRM2", "assay": "ion flux, antagonist", "IC50 [nM]": 224}
{"SMILES": "CC(=NN=C1CS(=O)(=O)N(C)c2ccccc21)c1cc(C)sc1C", "target": "Maob", "assay": "enzyme activity, inhibitor, fluorescence", "IC50 [nM]": 2610}
{"SMILES": "COc1ccc(-c2cc(C(N)=O)ncc2OCc2ccnc(F)c2)c(F)c1", "target": "GRM2", "assay": "ion flux, antagonist", "IC50 [nM]": 46}
{"SMILES": "CCCC(CNC(=O)Nc1ccccc1F)C1C2CC3CC(C2)CC1C3 (centres unmarked)", "target": "EPHX2", "assay": "enzyme activity, inhibitor, fluorescence", "IC50 [nM]": 106}
{"SMILES": "CNC(=O)c1cc2c(Oc3ccc(NC(=O)C4(C(=O)Nc5ccc(F)cc5)CC4)cc3)ccnc2cc1OC", "target": "Tyrosine-protein kinase Lck, phosphorylated (LCK, Homo sapiens, UniProt P06239)", "assay": "enzyme activity, inhibitor, radiometric", "IC50 [nM]": 10}
{"SMILES": "O=C(Nc1ccccc1F)NC12CC3CC(CC(C3)C1)C2", "target": "EPHX2", "assay": "enzyme activity, inhibitor, fluorescence", "IC50 [nM]": 3.7}
{"SMILES": "CC(=NN=C1CS(=O)(=O)N(C)c2ccccc21)c1cc(C)cs1", "target": "Maob", "assay": "enzyme activity, inhibitor, fluorescence", "IC50 [nM]": 3830}
{"SMILES": "COc1ccc(-c2cc(C(N)=O)ncc2OCc2ccncc2)c(F)c1", "target": "GRM2", "assay": "ion flux, antagonist", "IC50 [nM]": 33}
{"SMILES": "COc1ccc2c(Oc3ccc4c(C(=O)Nc5ccccc5N)cccc4c3)ccnc2c1", "target": "RET", "assay": "enzyme activity, inhibitor", "IC50 [nM]": "> 500"}
{"SMILES": "CC(C)CCC[C@@H](C)[C@H]1CC[C@H]2[C@@H]3C[C@@H](NCCc4c[nH]cn4)[C@@]4(O)C[C@@H](O)CC[C@]4(C)[C@H]3CC[C@]12C", "target": "EPHX2", "assay": "enzyme activity, inhibitor", "IC50 [nM]": "> 100000"}
{"SMILES": "CC(O)C(C)C(=O)N1CCC(NC(=O)Nc2ccc(OC(F)(F)F)c(F)c2)CC1 (centres unmarked)", "target": "EPHX2", "assay": "enzyme activity, inhibitor", "IC50 [nM]": 0.1}
{"SMILES": "O=C(Nc1ccccc1)NC12CC3CC(CC(C3)C1)C2", "target": "EPHX2", "assay": "enzyme activity, inhibitor, fluorescence", "IC50 [nM]": 16.5}
{"SMILES": "O=C1NC2=C(C(=O)N(Cc3ccccc3)C2)C(c2ccccc2O)N1 (centres unmarked)", "target": "ALPI", "assay": "enzyme activity, inhibitor, absorbance", "IC50 [nM]": 7670}
{"SMILES": "CCC(C)(O)C(=O)N1CCC(NC(=O)Nc2ccc(OC(F)(F)F)c(F)c2)CC1 (centres unmarked)", "target": "EPHX2", "assay": "enzyme activity, inhibitor", "IC50 [nM]": 0.09}
{"SMILES": "Cc1cnc(-c2ccc(-c3ccc(NC(=O)Nc4c(F)cc(F)cc4F)cc3F)c3c2C(=O)NC3)[nH]1", "target": "LCK", "assay": "enzyme activity, inhibitor", "IC50 [nM]": 0.7}
{"SMILES": "CCCCCCCCN1CC2=C(C1=O)C(c1ccc(O)cc1)NC(=O)N2 (centres unmarked)", "target": "ALPI", "assay": "enzyme activity, inhibitor, absorbance", "IC50 [nM]": 8230}
{"SMILES": "COc1ccc(-c2cc(C(N)=O)ncc2OCc2cnc(OC)nc2)c(F)c1", "target": "GRM2", "assay": "ion flux, antagonist", "IC50 [nM]": 261}
{"SMILES": "CC(=NN=C1CS(=O)(=O)N(C)c2ccccc21)c1cc(Cl)sc1Cl", "target": "Maob", "assay": "enzyme activity, inhibitor, fluorescence", "IC50 [nM]": 2580}
{"SMILES": "CN1CCN(c2ccc(Nc3ncc4cc(C#N)c(=O)n(C5CCCC5)c4n3)cc2)CC1", "target": "MAP/microtubule affinity-regulating kinase 4 (MARK4, Homo sapiens, UniProt Q96L34)", "assay": "enzyme activity, inhibitor", "IC50 [nM]": 403}
